Assay results: ChEMBL document CHEMBL5108087, “Synthesis and biological evaluation of paeoveitol D derivatives as new melatonin receptor agonists with antidepressant activities” (RSC Med Chem, 2022)
The source made the active and inactive calls. The calls are words filed in the database; no cut-off is given here.

Tests used:
HEK293T [1] = assay: (§1) Agonist activity at human MT1 Q181A mutant receptor transfected in HEK293T cells co-transfected with tet-inducible luciferase reporter plasmid, pCDNA3.1(+)-CMV-betaArrestin2-tev plasmid and TANGO plasmid assessed as shift in concentration response curve incubated for 24 hrs by TANGO-GPCR assay based luminescence plate reader analysis relative to agomelatine; type: cell-based; conditions: filed as agonist
Procedure, shortened: (§2)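 293T cells transiently transfected with tet-inducible luciferase reporter, pCDNA3.1(+)-CMV-bArrestin2-tev and TANGO receptor plasmids (wild-type or point mutant). Next day plated at 20 000 cells/well on poly-L-lysine; drug added day 3. Day 4, Bright-Glo added, 20 min, then luminescence read. Concentration–response curves fitted; data mean ± SD.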

[2] = molecular target: Melatonin receptor type 1A (Homo sapiens, UniProt P48039); assay: as §1, with “MT1” for “MT1 Q181A mutant”, “tango arrestin recruitment” for “shift in concentration response curve”, “analysis” for “analysis relative to agomelatine”; type: functional, cell-based
HEK293T [3] = assay: as §1, with “N162A” for “Q181A”; type: cell-based; conditions: filed as agonist; procedure, shortened: as §2
[4] = molecular target: T1, Melatonin receptor type 1B (Homo sapiens, UniProt P49286); assay: as §1, with “MT2” for “MT1 Q181A mutant”, “relative luminescence unit” for “shift in concentration response curve”, “analysis” for “analysis relative to agomelatine”; type: functional, cell-based
T1 sequence (P49286 whole entry): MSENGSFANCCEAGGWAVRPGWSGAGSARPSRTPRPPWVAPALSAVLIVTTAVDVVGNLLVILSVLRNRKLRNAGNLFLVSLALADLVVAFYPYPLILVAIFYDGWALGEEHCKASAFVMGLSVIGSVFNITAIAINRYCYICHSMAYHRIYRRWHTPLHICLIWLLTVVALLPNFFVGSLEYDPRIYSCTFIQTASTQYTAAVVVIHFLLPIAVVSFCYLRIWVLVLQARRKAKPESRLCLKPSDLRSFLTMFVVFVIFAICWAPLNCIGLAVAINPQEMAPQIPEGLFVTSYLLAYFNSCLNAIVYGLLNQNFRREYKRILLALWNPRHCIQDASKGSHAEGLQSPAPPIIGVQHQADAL

Chain of Melatonin receptor type 1A (P48039 whole entry): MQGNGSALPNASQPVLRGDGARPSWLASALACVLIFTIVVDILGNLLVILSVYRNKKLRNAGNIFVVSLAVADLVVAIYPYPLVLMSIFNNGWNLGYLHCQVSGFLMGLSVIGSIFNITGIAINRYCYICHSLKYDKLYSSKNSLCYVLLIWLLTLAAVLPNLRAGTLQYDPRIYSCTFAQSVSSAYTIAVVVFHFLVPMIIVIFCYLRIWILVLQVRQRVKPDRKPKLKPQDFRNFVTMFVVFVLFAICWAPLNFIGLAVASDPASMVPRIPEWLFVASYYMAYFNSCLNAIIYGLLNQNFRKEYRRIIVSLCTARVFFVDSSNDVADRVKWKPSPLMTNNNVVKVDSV

COc1ccc2[nH]c(-c3ccccc3)c(CCNC(C)=O)c2c1
Activity (HEK293T [1]): Active
EC50 [2]: 0.0165 µM
Activity (HEK293T [3]): Active
EC50 [4]: 7 µM
